Data taken from ChEMBL document CHEMBL1141334, “Mirabamides A-D, depsipeptides from the sponge Siliquariaspongia mirabilis that inhibit HIV-1 fusion” (J Nat Prod, 2007).
Calls of active or inactive are those of the source. The calls are words filed in the database; no cut-off is given here. *1 amine or outer side, *2 acyl side, *3 side chain or, on linkers, in order; H or OH if unused. Where a SMILES comes first, the peptide text is derived from it. Bridges are numbered along the chain shown (N, C = ends). [ ]: non-standard residue; d: D form. The star is where a group is joined. dLeu(3R-OH) = CC(C)[C@@H](O[*:3])[C@@H](N[*:1])C(=O)[*:2]; Gln(3S,4R-Me2) = C[C@H]([C@H](N)C(=O)O)[C@@H](C)C(N)=O; dTyr(βR-OMe) = CO[C@H](c1ccc(O)cc1)[C@@H](N)C(=O)O; Pip(4S-Cl) = O=C(O)[C@@H]1C[C@@H](Cl)CCN1; X1 = CCC(C)/C=C(C)/C=C\C(O)C(C)(O)C(=O)*; Abu(3R-NH2) = C[C@@H](N)[C@H](N)C(=O)O; NMeT = CN[C@H](C(=O)O)[C@@H](C)O

Tests used:
[1] = tested on: Human immunodeficiency virus 1; assay: Inhibition of HIV HXB2 in TZM-bl cells after 48 hrs by neutralization assay; format: functional, organism-based; conditions: Human immunodeficiency virus 1, HXB2, TZM-bl
How it was run: (§1)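 Env-pseudotyped viral particles (HXB2, CXCR4-using; SF162, CCR5-using) added with varying inhibitor concentrations (in H2O or 20% EtOH in H2O) to TZM-bl cells (CD4, CXCR4, CCR5) after overnight plating at 37 °C. Luciferase luminescence (RLU) read after 48 h at 37 °C. Duplicate or triplicate, on at least two different days.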

[2] = tested on: Human immunodeficiency virus 1; assay: Inhibition of HIV SF162 in TZM-bl cells after 48 hrs by neutralization assay; format: functional, organism-based; conditions: Human immunodeficiency virus 1, SF162, TZM-bl; how it was run: as §1
[3] = tested on: Human immunodeficiency virus 1; assay: Inhibition of HIV LAV in BSC1 cells after 2.5 hrs by cell fusion assay; format: functional, organism-based; conditions: Human immunodeficiency virus 1, LAV, BSC-1, 2.5 h
[4] = Cytotoxicity against human TZM-bl cells after 24 hrs by MTT assay; format: functional, cell-based
How it was run: (§2)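 MTT kit assay. Cells seeded at 2 × 10^4/well, adhered 18 h, then exposed for 3 h (fusion-assay conditions) or 24 h (neutralization-assay conditions). Medium then replaced or diluted 3-fold with fresh growth medium, followed by 72 h further culture. Viability read at A570 after MTT.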

[5] = Cytotoxicity against african green monkey BSC1 cells after 3 hrs by MTT assay; format: cell-based; conditions: chlorocebus aethiops, bsc-1, 3 h; how it was run: as §2
Bacillus subtilis [6] = assay: Antimicrobial activity against Bacillus subtilis ATCC 49343 at 1 ug per disk after 18 hrs by disk diffusion method; format: functional; conditions: ATCC 49343, 18 h, read-out: IZ
How it was run: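 Modified disk diffusion: 24 h bacterial culture seeded (500 µL per 100 mL) into Antibiotic Medium 2 with 1% agar at 55 °C, 10 mL poured into square dishes, cooled 1 h. Compound applied to disks (1–25 µg range tested); chloramphenicol 10 µg disk as control. Incubated 37 °C, 18 h; inhibition zone diameters measured.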

Candida albicans = assay: Antifungal activity against Candida albicans ATCC 90027 at 5 ug per disk after 18 hrs by disk diffusion method; format: functional; conditions: ATCC 90027, 18 h, read-out: IZ
How it was run: (§3)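 Modified disk diffusion. Bacteria: 500 µL of 24 h culture in 100 mL Antibiotic Medium 2 with 1% agar at 55 °C; C. albicans in Sabouraud dextrose agar at 55 °C. 10 mL seeded agar poured per dish, cooled 1 h. Compounds applied at 1–25 µg; zones of inhibition measured after 18 h at 37 °C.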

Escherichia coli = assay: Antimicrobial activity against Escherichia coli ATCC 8739 at 25 ug per disk after 18 hrs by disk diffusion method; format: functional, organism-based; how it was run: as §3
Pseudomonas aeruginosa = assay: Antimicrobial activity against Pseudomonas aeruginosa ATCC 15442 at 25 ug per disk after 18 hrs by disk diffusion method; format: functional, organism-based; how it was run: as §3
Staphylococcus aureus = assay: Antimicrobial activity against Staphylococcus aureus ATCC 25923 at 25 ug per disk after 18 hrs by disk diffusion method; format: functional, organism-based; how it was run: as §3
HCT-116 = assay: Cytotoxicity against human HCT116 cells by MTT assay; format: functional, cell-based; how it was run: as §2
Bacillus subtilis [7] = assay: Antimicrobial activity against Bacillus subtilis ATCC 49343 at 5 ug per disk after 18 hrs by disk diffusion method; format: functional, organism-based; how it was run: as §3

Row | SMILES | IC50 [1] | IC50 [2] | IC50 [3] | IC50 [4] | Activity [5] | zone of inhibition at 1 µg/disc (Bacillus subtilis [6]) | zone of inhibition at 5 µg/disc (Candida albicans) | Activity (Escherichia coli) | Activity (Pseudomonas aeruginosa) | Activity (Staphylococcus aureus) | IC50 (HCT-116) | Activity (Bacillus subtilis [7])
1 | CCC(C)/C=C(C)/C=C\C(O)C(C)(O)C(=O)NCC(=O)N[C@H](C(=O)N[C@H](C(=O)N[C@H](C(=O)N[C@H]1C(=O)N[C@H](COC)C(=O)NCC(=O)N[C@@H](C)C(=O)N(C)[C@@H]([C@@H](C)O)C(=O)N[C@H]([C@H](OC)c2ccc(O)cc2)C(=O)N2CC[C@H](Cl)C[C@H]2C(=O)O[C@@H]1C(C)C)[C@@H](C)[C@@H](C)C(N)=O)[C@@H](C)N)[C@@H](C)O (stereo partly drawn) [MIRABAMIDE C] (X1-GT[Abu(3R-NH2)][Gln(3S,4R-Me2)][dLeu(3R-OH)][dS](Me)GA[NMeT][dTyr(βR-OMe)][Pip(4S-Cl)]; ester 5-C) | 144 nM | 1010 nM | 1300 nM | 2200 nM | Non-toxic | 9 mm | 9 mm | inactive | inactive | inactive | – | –
2 | CCC(C)/C=C(C)/C=C\C(O)C(C)(O)C(=O)NCC(=O)N[C@H](C(=O)N[C@H](C(=O)N[C@H](C(=O)N[C@H]1C(=O)N[C@H](COC)C(=O)NCC(=O)N[C@@H](C)C(=O)N(C)[C@@H]([C@@H](C)O)C(=O)N[C@H]([C@H](OC)c2ccc(O[C@@H]3O[C@@H](C)[C@H](O)[C@@H](O)[C@H]3O)cc2)C(=O)N2CC[C@H](Cl)C[C@H]2C(=O)O[C@@H]1C(C)C)[C@@H](C)[C@@H](C)C(N)=O)[C@@H](C)N)[C@@H](C)O (stereo not given in full) [MIRABAMIDE A] | 140 nM | 400 nM | 41 nM | 1800 nM | Non-toxic | – | 9 mm | inactive | inactive | inactive | 2220 nM | Active
3 | C/C=C(\NC(=O)[C@@H](NC(=O)CNC(=O)C(C)(O)C(O)/C=C\C(C)=C\C(C)CC)[C@@H](C)O)C(=O)N[C@H](C(=O)N[C@H]1C(=O)N[C@H](COC)C(=O)NCC(=O)N[C@@H](C)C(=O)N(C)[C@@H]([C@@H](C)O)C(=O)N[C@H]([C@H](OC)c2ccc(O[C@@H]3O[C@@H](C)[C@H](O)[C@@H](O)[C@H]3O)cc2)C(=O)N2CC[C@H](Cl)C[C@H]2C(=O)O[C@@H]1C(C)C)[C@@H](C)[C@@H](C)C(N)=O (stereo not given in full) [MIRABAMIDE B] | > 50000 nM | > 50000 nM | > 10000 nM | – | Non-toxic | – | 9 mm | inactive | inactive | inactive | – | Active

The next lines start with results.

Row | IC50 [1] | IC50 [2] | IC50 [3] | SMILES | IC50 [4] | Activity [5] | zone of inhibition at 1 µg/disc (Bacillus subtilis [6]) | zone of inhibition at 5 µg/disc (Candida albicans) | Activity (Escherichia coli) | Activity (Pseudomonas aeruginosa) | Activity (Staphylococcus aureus) | IC50 (HCT-116) | Activity (Bacillus subtilis [7])
4 | 189 nM | 1310 nM | 3900 nM | CCC(C)/C=C(C)/C=C\C(O)C(C)(O)C(=O)NCC(=O)N[C@H](C(=O)N[C@H](C(=O)N[C@H](C(=O)N[C@H]1C(=O)N[C@H](COC)C(=O)NCC(=O)N[C@@H](C)C(=O)N(C)[C@@H]([C@@H](C)O)C(=O)N[C@H]([C@H](OC)c2ccc(O[C@@H]3O[C@@H](C)[C@H](O)[C@@H](O)[C@H]3O)cc2)C(=O)N2CCCC[C@H]2C(=O)O[C@@H]1C(C)C)[C@@H](C)[C@@H](C)C(N)=O)[C@@H](C)N)[C@@H](C)O (stereo not given in full) [MIRABAMIDE D] | 3900 nM | Non-toxic | 9 mm | – | inactive | inactive | inactive | – | –
5 | – | – | 73 nM | CCC(C)/C=C(C)/C=C\C(O)C(C)(O)C(=O)NCC(=O)N[C@H](C(=O)N[C@H](C(=O)N[C@H](C(=O)N[C@H]1C(=O)N[C@H](COC)C(=O)NCC(=O)N[C@@H](C)C(=O)N(C)[C@@H]([C@@H](C)O)C(=O)N[C@H]([C@H](OC)c2ccc(O)cc2)C(=O)N2CCCC[C@H]2C(=O)O[C@@H]1C(C)C)[C@@H](C)[C@@H](C)C(N)=O)[C@@H](C)N)[C@@H](C)O (stereo not given in full) [PAPUAMIDE A] | – | Non-toxic | – | – | inactive | inactive | inactive | 3500 nM | –
